Reference: PMC4191598 (Journal of Medicinal Chemistry, 2014)

Key:
human TLR8 [1] = molecular target: T1, human TLR8 (Homo sapiens, UniProt Q9NR97); conditions: earlier observation; cited from earlier work
T1 sequence (Q9NR97 27-1041): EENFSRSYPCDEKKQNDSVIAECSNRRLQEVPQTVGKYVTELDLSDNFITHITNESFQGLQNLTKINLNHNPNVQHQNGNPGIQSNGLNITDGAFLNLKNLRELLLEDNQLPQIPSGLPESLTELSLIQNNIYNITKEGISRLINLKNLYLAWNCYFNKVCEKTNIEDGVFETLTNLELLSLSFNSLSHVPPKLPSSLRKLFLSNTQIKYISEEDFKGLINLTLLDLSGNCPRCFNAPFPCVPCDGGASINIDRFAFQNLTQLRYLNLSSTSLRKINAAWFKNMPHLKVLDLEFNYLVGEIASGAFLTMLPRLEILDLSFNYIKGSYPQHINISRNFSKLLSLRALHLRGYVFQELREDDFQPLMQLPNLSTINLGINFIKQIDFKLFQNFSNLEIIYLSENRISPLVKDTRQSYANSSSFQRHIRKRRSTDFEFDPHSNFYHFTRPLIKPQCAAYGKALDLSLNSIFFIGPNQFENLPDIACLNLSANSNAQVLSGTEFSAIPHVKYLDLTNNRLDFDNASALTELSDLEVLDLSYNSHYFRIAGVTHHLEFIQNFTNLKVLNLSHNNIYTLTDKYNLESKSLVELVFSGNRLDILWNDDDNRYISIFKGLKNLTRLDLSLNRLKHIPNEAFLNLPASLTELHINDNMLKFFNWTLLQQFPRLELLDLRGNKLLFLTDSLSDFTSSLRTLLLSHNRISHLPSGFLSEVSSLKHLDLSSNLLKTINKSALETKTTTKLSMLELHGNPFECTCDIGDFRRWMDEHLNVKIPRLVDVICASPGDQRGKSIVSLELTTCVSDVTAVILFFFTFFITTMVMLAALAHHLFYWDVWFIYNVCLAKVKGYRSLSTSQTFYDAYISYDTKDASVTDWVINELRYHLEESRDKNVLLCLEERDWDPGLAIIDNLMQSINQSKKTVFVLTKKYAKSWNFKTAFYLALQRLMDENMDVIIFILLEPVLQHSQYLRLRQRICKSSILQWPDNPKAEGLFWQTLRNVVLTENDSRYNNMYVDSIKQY

[2] = test system: human peripheral blood mononuclear cells (hPBMCs); assay: IFN-α induction in human PBMCs; type: cell-based; conditions: 12 h stimulation, graded concentrations
Outline: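 Fresh PBMCs were isolated on Ficoll–Hypaque gradients from venous blood of consenting donors and plated at 10^5 cells/well. They were stimulated for 12 h with graded concentrations of test compound. Supernatants were collected by centrifugation and assayed in triplicate with high-sensitivity multisubtype IFN-α ELISA.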

human TLR7 = molecular target: T2, human TLR7 (Homo sapiens, UniProt Q9NYK1); assay: Human TLR7 reporter gene assay; type: cell-based; conditions: for TLR7-agonistic activity (in words): TLR7 reporter gene assay
T2 sequence (Q9NYK1 27-1049): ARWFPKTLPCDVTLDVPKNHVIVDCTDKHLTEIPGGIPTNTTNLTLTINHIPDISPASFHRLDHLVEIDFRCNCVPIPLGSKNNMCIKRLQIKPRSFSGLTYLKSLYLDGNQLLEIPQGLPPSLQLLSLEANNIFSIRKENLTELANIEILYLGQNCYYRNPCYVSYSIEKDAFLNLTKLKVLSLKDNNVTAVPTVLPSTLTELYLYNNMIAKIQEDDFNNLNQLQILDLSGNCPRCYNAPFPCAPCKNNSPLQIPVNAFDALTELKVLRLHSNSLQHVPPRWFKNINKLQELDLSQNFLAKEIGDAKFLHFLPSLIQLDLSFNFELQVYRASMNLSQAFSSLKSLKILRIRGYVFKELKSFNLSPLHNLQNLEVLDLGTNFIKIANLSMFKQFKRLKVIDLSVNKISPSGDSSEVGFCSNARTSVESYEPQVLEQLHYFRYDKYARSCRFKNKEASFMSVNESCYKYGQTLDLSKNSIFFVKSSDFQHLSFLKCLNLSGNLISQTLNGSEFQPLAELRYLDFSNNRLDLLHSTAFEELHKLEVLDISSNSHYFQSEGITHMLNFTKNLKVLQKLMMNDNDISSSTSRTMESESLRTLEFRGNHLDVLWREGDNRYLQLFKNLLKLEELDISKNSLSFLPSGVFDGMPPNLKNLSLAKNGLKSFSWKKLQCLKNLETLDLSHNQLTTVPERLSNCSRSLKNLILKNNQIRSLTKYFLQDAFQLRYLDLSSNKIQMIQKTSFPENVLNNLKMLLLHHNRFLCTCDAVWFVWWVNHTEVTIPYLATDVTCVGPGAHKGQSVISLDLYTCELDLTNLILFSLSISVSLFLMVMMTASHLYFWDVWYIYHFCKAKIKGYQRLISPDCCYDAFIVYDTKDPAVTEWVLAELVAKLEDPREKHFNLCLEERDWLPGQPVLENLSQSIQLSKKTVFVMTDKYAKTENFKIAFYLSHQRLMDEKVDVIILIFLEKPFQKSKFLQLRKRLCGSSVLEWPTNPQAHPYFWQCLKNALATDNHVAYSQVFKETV

human TLR8 [3] = molecular target: T1, human TLR8; assay: Human TLR8 reporter gene assay; type: cell-based; conditions: for TLR8-agonistic activity (in words): TLR8 reporter gene assay; for TLR7/TLR8 selectivity (in words): TLR7 and TLR8 reporter gene assays
Outline: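 HEK-Blue cells carrying human TLR8, with secreted alkaline phosphatase under NF-κB/AP-1 promoter control, seeded at ~10^5 cells/mL and grown to confluency. Stimulated with graded concentrations of test compound. Supernatant sAP, proportional to NF-κB induction, read spectrophotometrically at 620 nm using an alkaline phosphatase-specific chromogen in the detection medium.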

[4] = test system: human lymphocytic subsets in whole blood; assay: CD69 up-regulation in lymphocytic subsets, ex vivo whole human blood; type: cell-based; conditions: 16.5 h

| SMILES | TLR7-agonistic activity (in words) (human TLR7) | TLR8-agonistic activity (in words) (human TLR8 [3]) | also measured |
| --- | --- | --- | --- |
| CCCCc1cc2c(o1)c(N)nc1ccccc12 [Compound 5, 2-butylfuro[2,3-c]quinolin-4-amine] |  |  | TLR8 agonism (in words) (human TLR8 [1]): prominent and selective TLR8 agonism |
| CCCCc1nc2c(N)nc3ccccc3c2o1 [Compound 9, 2-Butyloxazolo[4,5-c]quinolin-4-amine] |  |  | IFN-α induction [2]: showed IFN-α inducing ability |
| CCCNc1nc2c(N)nc3ccccc3c2s1 [Compound 11, N^2-Propylthiazolo[4,5-c]quinoline-2,4-diamine] |  |  | EC50 (human TLR7): 730 nM; IFN-α induction [2]: showed IFN-α inducing ability |
| CCCNc1nc2c(N)nc3ccccc3c2o1 [Compound 13, N^2-Propyloxazolo[4,5-c]quinoline-2,4-diamine] | entirely devoid of any detectable TLR7- or TLR8-agonistic activity | entirely devoid of any detectable TLR7- or TLR8-agonistic activity |  |
| CCC(=O)Nc1nc2c(N)nc3ccccc3c2s1 [Compound 16, N-(4-Aminothiazolo[4,5-c]quinolin-2-yl)propionamide] | inactive | inactive |  |
| Nc1nc2c(N)nc3ccccc3c2s1 [Compound 17, thiazolo[4,5-c]quinoline-2,4-diamine] | inactive | inactive |  |
| CCCCc1nc2c(s1)c(N)nc1ccccc12 [Compound 22a, 2-Butylthiazolo[5,4-c]quinolin-4-amine] | completely inactive | completely inactive |  |
| CCCCc1nc2c(o1)c(N)nc1ccccc12 [Compound 22b, 2-Butyloxazolo[5,4-c]quinolin-4-amine] |  | negligibly low TLR8-agonistic activity |  |
| CCCCC1CN2C(N)=Nc3ccccc3C2=N1 (stereo not drawn) [Compound 27, 2-Butyl-2,3-dihydroimidazo[1,2-c]quinazolin-5-amine] | entirely inactive | entirely inactive |  |
| CCCCC1CN2C(=N1)C(N)=Nc1ccccc12 (stereo not drawn) [Compound 37, 2-Butyl-1,2-dihydroimidazo[1,2-a]quinoxalin-4-amine] |  |  | TLR7/TLR8 selectivity (in words) (human TLR8 [3]): selective TLR8 agonists |
| CCCCc1cn2c(n1)c(N)nc1ccccc12 [Compound 39, 2-Butylimidazo[1,2-a]quinoxalin-4-amine] |  |  | TLR7/TLR8 selectivity (in words) (human TLR8 [3]): selective TLR8 agonists |
| CCCCn1cc2c(n1)c(N)nc1ccccc12 [Compound 53, 2-Butyl-2H-pyrazolo[3,4-c]quinolin-4-amine] |  |  | IFN-α induction [2]: showed IFN-α inducing ability; CD69 expression in cytokine-induced killer-, natural killer-, T- and B-lymphocytic subsets [4]: dramatically enhanced expression |

The next lines start with results.

| TLR7-agonistic activity (in words) (human TLR7) | TLR8-agonistic activity (in words) (human TLR8 [3]) | SMILES | also measured |
| --- | --- | --- | --- |
| entirely inactive | entirely inactive | CCCCc1cn2c(N)nc3ccccc3c2n1 [Compound 29, 2-Butylimidazo[1,2-c]quinazolin-5-amine] |  |
| inactive | inactive | CCCCc1nc2c3ccccc3nc(N)n2n1 [Compound 33, 2-Butyl[1,2,4]triazolo[1,5-c]quinazolin-5-amine] |  |
| complete loss of activity | complete loss of activity | CCCCc1nc2c(N)nc3ccccc3n2n1 [Compound 46, 2-Butyl[1,2,4]triazolo[1,5-a]quinoxalin-4-amine] |  |
| complete loss of activity | complete loss of activity | CCCCc1nnc2c(N)nc3ccccc3n12 [Compound 49, 1-Butyl[1,2,4]triazolo[4,3-a]quinoxalin-4-amine] |  |
